In brackets after ≈: the same amount, converted by molar mass.
Key:
[1] = system: Mycolicibacterium smegmatis; assay: Antimycobacterial activity against active log phase Mycobacterium smegmatis ATCC 14468 by agar dilution method; type: functional
How it was run: (§1)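 Log-phase cultures (M. tuberculosis H37Rv at OD 600; M. smegmatis ATCC 14468) tested by agar dilution following NCCLS-type MIC procedure, in duplicate. MIC taken as lowest concentration giving complete inhibition of bacterial growth.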

[2] = system: Mycobacterium tuberculosis; assay: Antimycobacterial activity against 6-weeks nutrient starved phase cultures of Mycobacterium tuberculosis H37Rv treated for 7 days measured after 4 weeks by agar dilution method; type: functional
[3] = system: Mycobacterium tuberculosis; assay: Antimycobacterial activity against active log phase Mycobacterium tuberculosis H37Rv by agar dilution method; type: functional; how it was run: as §1
[4] = system: Mycolicibacterium smegmatis; assay: Antimycobacterial activity against 6-weeks nutrient starved phase cultures of Mycobacterium smegmatis ATCC 14468 treated for 7 days measured after 4 weeks by agar dilution method; type: functional
Isocitrate lyase = target: T1, Isocitrate lyase (Mycobacterium tuberculosis, UniProt P9WKK7); assay: Inhibition of Mycobacterium tuberculosis isocitrate lyase
T1 sequence (P9WKK7 whole entry): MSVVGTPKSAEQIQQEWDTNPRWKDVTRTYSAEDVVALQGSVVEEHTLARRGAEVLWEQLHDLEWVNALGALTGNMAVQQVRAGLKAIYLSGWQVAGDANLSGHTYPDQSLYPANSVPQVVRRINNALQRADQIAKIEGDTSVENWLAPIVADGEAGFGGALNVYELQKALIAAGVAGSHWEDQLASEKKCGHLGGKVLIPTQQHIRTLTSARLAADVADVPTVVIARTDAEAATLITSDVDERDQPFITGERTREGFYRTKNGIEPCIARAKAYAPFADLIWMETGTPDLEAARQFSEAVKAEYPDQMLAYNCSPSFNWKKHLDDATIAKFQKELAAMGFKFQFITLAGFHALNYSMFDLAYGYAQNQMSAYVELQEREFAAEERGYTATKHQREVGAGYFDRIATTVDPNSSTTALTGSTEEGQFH

[5] = Cytotoxicity against African green monkey Vero cells after 72 hrs by MTT assay; type: cell-based; conditions: chlorocebus sabaeus
How it was run: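 Vero cells exposed to a single concentration of 62.5 µg/mL for 72 h; viability read by cellular conversion of MTT to formazan (non-radioactive cell proliferation assay).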

[6] = system: Mycobacterium tuberculosis; assay: Ratio of MIC for 6-weeks nutrient starved phase cultures of Mycobacterium tuberculosis H37Rv to MIC for active log phase Mycobacterium tuberculosis H37Rv; type: functional
[7] = Selectivity index, ratio of CC50 for African green monkey Vero cells to MIC for 6-weeks nutrient starved phase cultures of Mycobacterium tuberculosis H37Rv; type: functional
[8] = system: Mycobacterium tuberculosis; assay: Ratio of isoniazid MIC to compound MIC for active log phase Mycobacterium tuberculosis H37Rv by agar dilution method; type: functional
How it was run: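 MIC by agar dilution, following NCCLS-type guidance, against log-phase M. tuberculosis H37Rv (OD 600), run in duplicate. MIC is the lowest concentration that gives complete inhibition of bacterial growth. The line's ratio is isoniazid MIC divided by compound MIC.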

`CCN(CC)C(=O)CC[N+](=O)[O-]` showed an MIC [1] of 287 µM (≈ 50 µg/mL), an MIC [2] of over 287 µM and an MIC [3] of over 287 µM. It also gave an MIC [4] of over 287 µM.

In the case of `Cc1ccc(NC(=O)CC[N+](=O)[O-])c(C)c1`, the MIC [1] is reported as 225 µM (≈ 50 µg/mL), the MIC [2] is reported as 75 µM (≈ 16.7 µg/mL) and the MIC [3] is reported as 225 µM (≈ 50 µg/mL). For the same compound, the MIC [4] was over 225 µM.

`Cc1ccnc(NC(=O)CC[N+](=O)[O-])c1` showed an MIC [1] of over 239 µM, an MIC [2] of 59.8 µM (≈ 12.5 µg/mL) and an MIC [3] of 239 µM (≈ 50 µg/mL). For the same compound, the MIC [4] was 239 µM (≈ 50 µg/mL).

With `Cc1cc(NC(=O)CC[N+](=O)[O-])ccc1Br` the MIC [1] was 87.1 µM (≈ 25 µg/mL), the IC50 (Isocitrate lyase) was 36.8 µM and the MIC [2] was 43.5 µM (≈ 12.5 µg/mL). For the same compound, the MIC [3] was 43.5 µM (≈ 12.5 µg/mL) and the MIC [4] was 43.5 µM (≈ 12.5 µg/mL).

In the case of `CCCN(CCC)C(=O)CC[N+](=O)[O-]`, the MIC [1] is reported as over 247 µM, the MIC [2] is reported as over 247 µM and the MIC [3] is reported as over 247 µM. The MIC [4] was over 247 µM.

`O=C(CC[N+](=O)[O-])N1CCN(c2cccc(C(F)(F)F)c2)CC1` showed an MIC [1] of 75.5 µM (≈ 25 µg/mL), an IC50 (Isocitrate lyase) of 30.2 µM and an MIC [2] of 37.7 µM (≈ 12.5 µg/mL). It also gave an MIC [3] of 151 µM (≈ 50 µg/mL) and an MIC [4] of 75.5 µM (≈ 25 µg/mL).

For `CCN1CCN(C(=O)CC[N+](=O)[O-])CC1`, the MIC [1] was 58.1 µM (≈ 12.5 µg/mL), the IC50 (Isocitrate lyase) was 12.6 µM and the MIC [2] was 29 µM (≈ 6.25 µg/mL). For the same compound, the MIC [3] was 58.1 µM (≈ 12.5 µg/mL) and the MIC [4] was 116 µM (≈ 25 µg/mL).

In the case of `O=C(CC[N+](=O)[O-])N(Cc1ccccc1)Cc1ccccc1`, the MIC [1] is reported as 168 µM (≈ 50 µg/mL), the MIC [2] is reported as over 168 µM and the MIC [3] is reported as over 168 µM. The MIC [4] was over 168 µM.

`O=C(O)c1cn(C2CC2)c2cc(N3CCN(C(=O)CC[N+](=O)[O-])CC3)c(F)cc2c1=O` showed an MIC [1] of 0.09 µM (≈ 0.0389 µg/mL), an IC50 (Isocitrate lyase) of 0.12 µM and an MIC [2] of 0.09 µM (≈ 0.0389 µg/mL). For the same compound, the MIC [3] was 1.8 µM (≈ 0.778 µg/mL), the CC50 at 72 h [5] was over 145 µM and the MIC [4] was 0.09 µM (≈ 0.0389 µg/mL).

`O=C(CC[N+](=O)[O-])N1CCN(Cc2ccccc2)CC1` gave an MIC [1] of over 180 µM, an MIC [2] of 90.1 µM (≈ 25 µg/mL) and an MIC [3] of over 180 µM. It also gave an MIC [4] of over 180 µM.

For `CCn1cc(C(=O)O)c(=O)c2cc(F)c(N3CCN(C(=O)CC[N+](=O)[O-])CC3C)c(F)c21` (configuration not stated), the MIC [1] was 6.91 µM (≈ 3.13 µg/mL), the IC50 (Isocitrate lyase) was 1.46 µM and the MIC [2] was 1.72 µM (≈ 0.778 µg/mL). It also gave an MIC [3] of 3.44 µM (≈ 1.56 µg/mL), a CC50 at 72 h [5] of over 138 µM and an MIC [4] of 1.72 µM (≈ 0.778 µg/mL).

In the case of `O=C(CC[N+](=O)[O-])Nc1ccc(Cl)cc1`, the MIC [1] is reported as 54.7 µM (≈ 12.5 µg/mL), the IC50 (Isocitrate lyase) is reported as 21.3 µM and the MIC [2] is reported as 27.3 µM (≈ 6.25 µg/mL). The MIC [3] was 109 µM (≈ 25 µg/mL) and the MIC [4] was 13.7 µM (≈ 3.13 µg/mL).

Work on `O=C(O)c1cn(C2CC2)c2cc(N3CCNCC3)c(F)cc2c1=O` [CIPROFLOXACIN] yielded an MIC [4] of 2.35 µM (≈ 0.779 µg/mL).

Compound `O=C(CC[N+](=O)[O-])Nc1ccc(Cl)cn1` has an MIC [1] of 218 µM (≈ 50 µg/mL), an MIC [2] of 54.4 µM (≈ 12.5 µg/mL) and an MIC [3] of 109 µM (≈ 25 µg/mL). For the same compound, the MIC [4] was 109 µM (≈ 25 µg/mL).

For `O=C(O)CC[N+](=O)[O-]`, the MIC [1] was over 420 µM, the IC50 (Isocitrate lyase) was 116 µM and the MIC [2] was over 420 µM. For the same compound, the MIC [3] was over 420 µM and the MIC [4] was over 420 µM.

Work on `O=C(CC[N+](=O)[O-])N1CCN(c2ccccc2)CC1` yielded an MIC [1] of 190 µM (≈ 50 µg/mL), an IC50 (Isocitrate lyase) of 41.2 µM and an MIC [2] of 47.5 µM (≈ 12.5 µg/mL). For the same compound, the MIC [3] was 190 µM (≈ 50 µg/mL) and the MIC [4] was over 190 µM.

Compound `COc1ccc(NC(=O)CC[N+](=O)[O-])cc1` has an MIC [1] of 112 µM (≈ 25 µg/mL), an MIC [2] of 55.8 µM (≈ 12.5 µg/mL) and an MIC [3] of 223 µM (≈ 50 µg/mL). It also gave an MIC [4] of over 223 µM.

Compound `O=C(CC[N+](=O)[O-])Nc1ccc(Br)cc1` has an MIC [1] of 91.5 µM (≈ 25 µg/mL), an IC50 (Isocitrate lyase) of 32.5 µM and an MIC [2] of 45.8 µM (≈ 12.5 µg/mL). The MIC [3] was 183 µM (≈ 50 µg/mL) and the MIC [4] was 91.5 µM (≈ 25 µg/mL).

In the case of `NNC(=O)c1ccncc1` [ISONIAZID], the MIC [1] is reported as 45.6 µM (≈ 6.25 µg/mL), the MIC [2] is reported as over 365 µM and the MIC [3] is reported as 0.72 µM (≈ 0.0987 µg/mL). For the same compound, the CC50 at 72 h [5] was over 456 µM and the MIC [4] was over 365 µM.

`CCn1cc(C(=O)O)c(=O)c2cc(F)c(N3CCN(C(=O)CC[N+](=O)[O-])CC3)cc21` gave an MIC [1] of 7.44 µM (≈ 3.13 µg/mL), an IC50 (Isocitrate lyase) of 0.2 µM and an MIC [2] of 0.47 µM (≈ 0.198 µg/mL). The MIC [3] was 1.85 µM (≈ 0.778 µg/mL), the CC50 at 72 h [5] was over 149 µM and the MIC [4] was 0.95 µM (≈ 0.399 µg/mL).

With `O=C(CC[N+](=O)[O-])Nc1ccccc1` the MIC [1] was 129 µM (≈ 25 µg/mL), the MIC [2] was 64.4 µM (≈ 12.5 µg/mL) and the MIC [3] was 257 µM (≈ 50 µg/mL). For the same compound, the MIC [4] was over 257 µM.

For `O=C(CC[N+](=O)[O-])Nc1ccc(F)cc1`, the MIC [1] was 118 µM (≈ 25 µg/mL), the MIC [2] was 58.9 µM (≈ 12.5 µg/mL) and the MIC [3] was 118 µM (≈ 25 µg/mL). For the same compound, the MIC [4] was 236 µM (≈ 50 µg/mL).

For `COc1c(N2C(C)CN(C(=O)CC[N+](=O)[O-])CC2C)c(F)cc2c(=O)c(C(=O)O)cn(C3CC3)c12` (configuration not stated), the Ratio [6] was 4, the MIC [1] was 0.08 µM (≈ 0.0392 µg/mL) and the IC50 (Isocitrate lyase) was 0.1 µM. For the same compound, the “Selectivity Index” value [7] was 3185, the MIC [2] was 0.04 µM (≈ 0.0196 µg/mL) and the MIC [3] was 0.16 µM (≈ 0.0785 µg/mL). It also gave a CC50 at 72 h [5] of over 127 µM, a Ratio [8] of 4.5 and an MIC [4] of 0.08 µM (≈ 0.0392 µg/mL).

In the case of `Cc1ccc(NC(=O)CC[N+](=O)[O-])cc1`, the MIC [1] is reported as 120 µM (≈ 25 µg/mL), the MIC [2] is reported as 60 µM (≈ 12.5 µg/mL) and the MIC [3] is reported as 240 µM (≈ 50 µg/mL). For the same compound, the MIC [4] was over 240 µM.

— ChEMBL document CHEMBL1817660, “Synthesis of various 3-nitropropionamides as Mycobacterium tuberculosis isocitrate lyase inhibitor” (Bioorg Med Chem Lett, 2011)
